Experimental data taken from ChEMBL document CHEMBL4393672, “High affinity CXCR4 inhibitors generated by linking low affinity peptides” (Eur J Med Chem, 2019).
Each block holds one compound with its values, some of them ahead of it. Active and inactive are the calls of the source. The calls are words filed in the database; no cut-off is given here.

Legend:
[1] = test system: Human immunodeficiency virus 1; test: Antiviral activity against Human immunodeficiency virus 1 NL4-3 infected in human PBMC cells assessed as reduction in intracellular p24 level at 100 nM preincubated with cells 2 hrs followed by viral infection and measured after 24 hrs by ELISA; type: functional
Summary of the method: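 PBMCs from healthy donors (2.5×10^6 cells/mL) were exposed to compound for 2 h, washed, and infected with HIV-1 NL4-3 at MOI 0.02 for 2 h at 37°C. Cells were washed, resuspended in complete medium and incubated 24 h. Cells were then lysed with protease inhibitor, and intracellular p24 was quantified by ELISA.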

[2] = target: T1, C-X-C chemokine receptor type 4 (Homo sapiens, UniProt P61073); test: Competitive binding affinity to CXCR4 in human SupT1 cells incubated for 40 mins by 12G5 antibody based fluorescence analysis; type: cell-based
T1 sequence (P61073 whole entry): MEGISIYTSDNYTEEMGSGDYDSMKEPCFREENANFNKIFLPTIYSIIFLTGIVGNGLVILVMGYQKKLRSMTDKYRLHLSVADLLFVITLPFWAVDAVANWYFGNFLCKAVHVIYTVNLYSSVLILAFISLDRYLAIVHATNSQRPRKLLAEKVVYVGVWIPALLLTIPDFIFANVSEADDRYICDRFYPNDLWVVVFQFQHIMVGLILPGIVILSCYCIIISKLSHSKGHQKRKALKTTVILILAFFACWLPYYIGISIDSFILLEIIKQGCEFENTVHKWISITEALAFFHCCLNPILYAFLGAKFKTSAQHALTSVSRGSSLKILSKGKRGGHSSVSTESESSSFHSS

[3] = test system: C-X-C chemokine receptor type 4 (Homo sapiens), P61073 [Y45A]; test: Competitive binding affinity to CXCR4 Y45A mutant (unknown origin) expressed in CHO cells at 200 nM incubated for 30 mins by 12G5 antibody based fluorescence analysis; type: cell-based
C-X-C chemokine receptor type 4 (Homo sapiens), P61073 [Y45A], sequence (P61073 whole entry Y45A): as the sequence (P61073 whole entry) above, with Y45A counted along it
Summary of the method: (§1)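 Wild-type or mutant CXCR4 cells (5×10⁵/well) incubated with single 200 nM concentration in FACS buffer (0.5% BSA, 0.05% azide in PBS) plus 12G5 anti-CD184 antibody, 30 min on ice; washed, FITC anti-mouse IgG 30 min on ice; fluorescence 485ex/528em; duplicates, ≥3 independent experiments, normalized as percent of control.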

[4] = test system: C-X-C chemokine receptor type 4 (Homo sapiens), P61073 [R30A]; test: Binding affinity to CXCR4 R30A mutant (unknown origin) expresssed in CHO cells at 200 nM incubated for 30 mins by 12G5 antibody based fluorescence analysis; type: cell-based
C-X-C chemokine receptor type 4 (Homo sapiens), P61073 [R30A], sequence (P61073 whole entry R30A): as the sequence (P61073 whole entry) above, with R30A counted along it
Summary of the method: (§2)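 Mutational mapping in CHO cells expressing wild-type or mutant CXCR4, 5×10^5 cells/well. Cells were incubated with a single 200 nM peptide concentration plus 12G5 anti-CD184 antibody in FACS buffer on ice for 30 min. FITC anti-mouse IgG was then added for 30 min on ice. Fluorescence was read at 485/528 nm and normalized to control, in duplicate across at least three experiments.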

[5] = test system: C-X-C chemokine receptor type 4 (Homo sapiens), P61073 [W94A]; test: Competitive binding affinity at CXCR4 W94A mutant (unknown origin) expressed in CHO cells at 200 nM incubated for 30 mins by 12G5 antibody based fluorescence analysis; type: cell-based; summary of the method: as §1
C-X-C chemokine receptor type 4 (Homo sapiens), P61073 [W94A], sequence (P61073 whole entry W94A): as the sequence (P61073 whole entry) above, with W94A counted along it

[6] = test system: C-X-C chemokine receptor type 4 (Homo sapiens), P61073 [Q200A]; test: Binding affinity to CXCR4 Q200A mutant (unknown origin) expresssed in CHO cells at 200 nM incubated for 30 mins by 12G5 antibody based fluorescence analysis; type: cell-based; summary of the method: as §2
C-X-C chemokine receptor type 4 (Homo sapiens), P61073 [Q200A], sequence (P61073 whole entry Q200A): as the sequence (P61073 whole entry) above, with Q200A counted along it

[7] = test system: C-X-C chemokine receptor type 4 (Homo sapiens), P61073 [V112A]; test: Competitive binding affinity to CXCR4 V112A mutant (unknown origin) expresssed in CHO cells at 200 nM incubated for 30 mins by 12G5 antibody based fluorescence analysis; type: cell-based; summary of the method: as §2
C-X-C chemokine receptor type 4 (Homo sapiens), P61073 [V112A], sequence (P61073 whole entry V112A): as the sequence (P61073 whole entry) above, with V112A counted along it

[8] = target: T1, C-X-C chemokine receptor type 4; test: Inhibition of N-terminal flag-tagged CXCR4 (unknown origin) internalization expressed in CHO cells incubated for 45 mins and measured after 1 hr by FITC-labeled anti-flag antibody based fluorescence analysis
[9] = target: T1, C-X-C chemokine receptor type 4; test: Antagonist activity at CXCR4 (unknown origin) expressed in CHO cells assessed as reduction in basal phosphorylated AKT expression at 50 uM incubated for 30 mins followed by measured after 5 mins by Western blot analysis; type: cell-based
[10] = test system: C-X-C chemokine receptor type 4 (Homo sapiens), P61073 [W195A]; test: Competitive binding affinity to CXCR4 W195A mutant (unknown origin) expresssed in CHO cells at 200 nM incubated for 30 mins by 12G5 antibody based fluorescence analysis; type: cell-based; summary of the method: as §1
C-X-C chemokine receptor type 4 (Homo sapiens), P61073 [W195A], sequence (P61073 whole entry W195A): as the sequence (P61073 whole entry) above, with W195A counted along it

[11] = test system: C-X-C chemokine receptor type 4 (Homo sapiens), P61073 [Y116A]; test: Competitive binding affinity at CXCR4 Y116A mutant (unknown origin) expressed in CHO cells at 200 nM incubated for 30 mins by 12G5 antibody based fluorescence analysis; type: cell-based; summary of the method: as §1
C-X-C chemokine receptor type 4 (Homo sapiens), P61073 [Y116A], sequence (P61073 whole entry Y116A): as the sequence (P61073 whole entry) above, with Y116A counted along it

[12] = test system: C-X-C chemokine receptor type 4 (Homo sapiens), P61073 [D262N]; test: Binding affinity to CXCR4 D262N mutant (unknown origin) expresssed in CHO cells at 200 nM incubated for 30 mins by 12G5 antibody based fluorescence analysis; type: cell-based; summary of the method: as §1
C-X-C chemokine receptor type 4 (Homo sapiens), P61073 [D262N], sequence (P61073 whole entry D262N): as the sequence (P61073 whole entry) above, with D262N counted along it

[13] = target: T1, C-X-C chemokine receptor type 4; test: Antagonist activity at CXCR4 (unknown origin) in CHO cells assessed as reduction in SDF-1alpha-induced Akt phosphorylation level at 50 uM incubated for 30 mins followed by SDF1-alpha addition measured after 5 mins by Western blot analysis; type: cell-based
Summary of the method: (§3)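 CXCR4-expressing CHO cells grown in DMEM with 10% FBS, seeded at 10^6 cells/well for 24 h, then moved to serum-free medium. Cells were pretreated with 50 μM peptide for 30 min, then stimulated with 12.5 nM SDF-1α for 5 min. Lysates were adjusted to 3 mg/mL, run on 12% SDS-PAGE and immunoblotted for phospho-AKT/ERK with ECL detection. Bands were quantified by densitometry as % control.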

[14] = Stability of compound in water assessed as compound remaining at 1mM at 37 degC after 48 hrs by HPLC analysis relative to control; type: physicochemical; conditions: read-out: Stability
[15] = target: T1, C-X-C chemokine receptor type 4; test: Competitive binding affinity to CXCR4 receptor (unknown origin) expressed in CHO cells incubated for 40 mins by 12G5 antibody based fluorescence analysis; type: cell-based
[16] = target: T1, C-X-C chemokine receptor type 4; test: Antagonist activity at CXCR4 receptor in human SupT1 cells assessed as inhibition of SDF-1alpha-induced calcium release at 1 uM preincubated for 2 to 3 mins followed by SDF-1alpha addition by Fluo-4AM dye based fluorescence assay relative to control; type: functional, cell-based
Summary of the method: (§4)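 SupT1 cells loaded with Fluo-4AM (2 µM) plus probenecid (5 µM) for 30 min at 37°C in HBSS/20 mM HEPES, washed; 1×10⁶ cells/mL exposed to compound 2–3 min, then stimulated with 50 nM SDF-1α; fluorescence read at […]/510em.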

[17] = Stability of compound in 10% FBS assessed as compound remaining at 1mM after 1 hr by HPLC analysis relative to control; type: ADME, cell-free, Bos taurus, Serum; conditions: cattle, read-out: Stability
Summary of the method: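 Peptide dissolved at 1 mM in culture medium with 10% FBS, incubated at 37°C; samples taken over time and analysed by C18 HPLC, UV 220 nm; remaining peptide from peak intensity relative to original peak.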

PBMC = test: Cytotoxicity against HIV1 NL4-3 infected in human PBMC cells assessed as cell viability at 50 uM preincubated with cells for 2 hrs followed by viral infection for 2 hrs and measured after 5 days by CellTiter-Blue assay; type: cell-based; conditions: 120 h
Summary of the method: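 PBMCs were seeded at the anti-HIV assay densities and treated in parallel under the same X4 infection and compound exposure conditions. After 5 days at 37°C, viability was read by CellTiter-Blue fluorescence (560/590 nm). The top concentration tested was 50 μM.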

[18] = test system: C-X-C chemokine receptor type 4 (Homo sapiens), P61073 [E288Q]; test: Binding affinity to CXCR4 E288Q mutant (unknown origin) expresssed in CHO cells at 200 nM incubated for 30 mins by 12G5 antibody based fluorescence analysis; type: cell-based; summary of the method: as §1
C-X-C chemokine receptor type 4 (Homo sapiens), P61073 [E288Q], sequence (P61073 whole entry E288Q): as the sequence (P61073 whole entry) above, with E288Q counted along it

[19] = target: T1, C-X-C chemokine receptor type 4; test: Antagonist activity at CXCR4 receptor in human SupT1 cells assessed as inhibition of SDF-1alpha-induced calcium release preincubated for 2 to 3 mins followed by SDF-1alpha addition by Fluo-4AM dye based fluorescence assay; type: functional, cell-based; summary of the method: as §4
[20] = target: T1, C-X-C chemokine receptor type 4; test: Antagonist activity at CXCR4 (unknown origin) in CHO cells assessed as reduction in SDF-1alpha-induced ERK phosphorylation level at 50 uM incubated for 30 mins followed by SDF1-alpha addition measured after 5 mins by Western blot analysis; type: cell-based; summary of the method: as §3
[21] = test system: Human immunodeficiency virus 1; test: Antiviral activity against Human immunodeficiency virus 1 NL4-3 infected in human PBMC cells assessed as inhibition of extracellular p24 level preincubated with cells for 2 hrs followed by viral infection for 2 hrs and measured after 5 days by ELISA

SMILES: c1cc(CN2CCCNCCNCCCNCC2)ccc1CN1CCCNCCNCCCNCC1
- Activity [1]: Active

SMILES: CC(C)C[C@@H](N)C(=O)NCC(=O)N[C@H](C)C(=O)N[C@H](CO)C(=O)N[C@H](Cc1c[nH]c2ccccc12)C(=O)N[C@H](Cc1cnc[nH]1)C(=O)N[C@H](CCCNC(=N)N)C(=O)N1CCC[C@@H]1C(=O)N[C@H](CC(=O)O)C(=O)N[C@H](CCCCN)C(=O)N[C@H](CS)C(=O)N[C@H](CS)C(=O)N[C@H](CC(C)C)C(=O)NCC(=O)N[C@H](Cc1ccc(O)cc1)C(=O)N[C@H](CCC(N)=O)C(=O)N[C@H](CCCCN)C(=O)N[C@H](CCCNC(=N)N)C(=O)N1CCC[C@@H]1C(=O)N[C@H](CC(C)C)C(=O)N1CCC[C@@H]1C(=O)NCCCCCC(=O)N[C@@H](CCCCN)C(=O)NCC(=O)N[C@@H](CC(C)C)C(=O)N[C@@H](CC(C)C)C(=O)NCC(=O)N[C@@H](CC(C)C)C(=O)N[C@@H](CO)C(=O)N[C@@H](CCCCN)C(N)=O
- IC50 [2]: 147 nM

- Activity [3]: inactive
- Activity [4]: Active
- Activity [5]: inactive
- Activity [6]: inactive
- Activity [7]: inactive
- Activity [8]: inactive
- Activity [9]: Active
- Activity [10]: inactive
- Activity [11]: inactive
- Activity [12]: inactive
- Activity [13]: Active
- remaining at 48 h, 1000 µM [14]: 87%
- IC50 [15]: 16 nM
- inhibition [16]: 100%
- remaining at 1 h, 1000 µM [17]: 80%
- Activity [18]: inactive
- inhibition [19]: Dose-dependent effect
- Activity [20]: Active
- IC50 [2]: 14 nM
- IC50 [21]: 93 nM
SMILES: CC(C)C[C@@H](N)C(=O)NCC(=O)N[C@H](C)C(=O)N[C@H](CO)C(=O)N[C@H](Cc1c[nH]c2ccccc12)C(=O)N[C@H](Cc1cnc[nH]1)C(=O)N[C@H](CCCNC(=N)N)C(=O)N1CCC[C@@H]1C(=O)N[C@H](CC(=O)O)C(=O)N[C@H](CCCCN)C(=O)N[C@H](CCCCN)C(=O)N[C@H](CCCNC(=N)N)C(=O)NCCCCCC(=O)N[C@@H](CCCCN)C(=O)N[C@@H](CCCNC(=N)N)C(=O)N[C@@H](CCCCN)C(=O)N[C@H](C(=O)N[C@@H](CC(N)=O)C(=O)N[C@@H](CC(N)=O)C(=O)N[C@@H](CC(N)=O)C(=O)N1CCC[C@H]1C(=O)N[C@@H](CCCNC(=N)N)C(=O)N[C@H](C(=O)N[C@@H](CS)C(=O)O)[C@@H](C)O)[C@@H](C)O
- inhibition at 0.1 µM [1]: 16%
- Activity (PBMC): Non-Toxic
- inhibition [21]: Dose-dependent effect
